ChEMBL document CHEMBL3804761, “Synthesis of a stable and orally bioavailable englerin analogue” (Bioorg Med Chem Lett, 2016)

Legend:
Assay type in all cases: functional
786-0 = test: Growth inhibition of human 786-0 cells assessed as cell growth at 10 uM incubated for 48 hrs by sulforhodamine B assay relative to control; settings: 786-0, 48 h, read-out: Activity
Outline: (§1)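 Run in the standard NCI 60-cell-line screen. Cells were exposed to drug for two days, and the read-out was sulforhodamine B staining. Compound was tested at a single final concentration of 10 µM in every line, and results are reported as growth percent.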

MDA-MB-435 = test: Growth inhibition of human MDA-MB-435 cells assessed as cell growth at 10 uM incubated for 48 hrs by sulforhodamine B assay relative to control; settings: MDA-MB-435, 48 h, read-out: Activity; outline: as §1
SK-MEL-28 = test: Growth inhibition of human SK-MEL-28 cells assessed as cell growth at 10 uM incubated for 48 hrs by sulforhodamine B assay relative to control; settings: SK-MEL-28, 48 h, read-out: Activity; outline: as §1
[1] = Growth inhibition of human LOXIMVI cells incubated for 48 hrs by sulforhodamine B assay; settings: LOX IMVI
Outline: (§2)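 NCI 60-cell-line panel, standard protocol. Cells exposed to compound for two days, growth read by sulforhodamine B staining. Tested at five 10-fold dilutions, top concentration 100 µM, to give dose-response curves.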

[2] = Growth inhibition of human OVCAR8 cells assessed as cell growth at 10 uM incubated for 48 hrs by sulforhodamine B assay relative to control; settings: OVCAR-8, 48 h, read-out: Activity; outline: as §1
HT-29 [3] = test: Growth inhibition of human HT-29 cells incubated for 48 hrs by sulforhodamine B assay; settings: HT-29, 48 h; outline: as §2
[4] = Growth inhibition of human BT549 cells incubated for 48 hrs by sulforhodamine B assay; settings: BT-549, 48 h; outline: as §2
[5] = Growth inhibition of human HOP92 cells assessed as cell growth at 10 uM incubated for 48 hrs by sulforhodamine B assay relative to control; settings: HOP-92, 48 h, read-out: Activity
Outline: (§3)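 Single-dose screen in the NCI 60-cell-line panel at one final concentration of 10 µM. Two-day drug exposure with a sulforhodamine B endpoint. Values are growth percent for each cell line.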

Malme-3M [6] = test: Growth inhibition of human MALME-3M cells assessed as cell growth at 10 uM incubated for 48 hrs by sulforhodamine B assay relative to control; settings: read-out: Activity; outline: as §1
[7] = Growth inhibition of human IGROV1 cells assessed as cell growth at 10 uM incubated for 48 hrs by sulforhodamine B assay relative to control; settings: IGROV-1, 48 h, read-out: Activity; outline: as §1
T47D [8] = test: Growth inhibition of human T47D cells incubated for 48 hrs by sulforhodamine B assay
Outline: (§4)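 Tested in the standard NCI 60-cell-line protocol with two-day drug exposure and a sulforhodamine B endpoint. Compounds were first screened at a single final concentration of 10 µM, reported as growth percent. They were then run as five 10-fold dilutions starting from a high concentration of 100 µM to give dose-response curves.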

NCI-H226 = test: Growth inhibition of human NCI-H226 cells incubated for 48 hrs by sulforhodamine B assay; settings: NCI-H226, 48 h; outline: as §2
[9] = Growth inhibition of human OVCAR5 cells incubated for 48 hrs by sulforhodamine B assay; settings: OVCAR-5, 48 h; outline: as §2
[10] = Growth inhibition of human SF539 cells assessed as cell growth at 10 uM incubated for 48 hrs by sulforhodamine B assay relative to control; settings: SF-539, 48 h, read-out: Activity; outline: as §3
NCI/ADR-RES = test: Growth inhibition of human NCI/ADR-RES cells assessed as cell growth at 10 uM incubated for 48 hrs by sulforhodamine B assay relative to control; settings: read-out: Activity; outline: as §1
U-251 = test: Growth inhibition of human U251 cells incubated for 48 hrs by sulforhodamine B assay; settings: U-251, 48 h; outline: as §4
NCI-H460 = test: Growth inhibition of human NCI-H460 cells assessed as cell growth at 10 uM incubated for 48 hrs by sulforhodamine B assay relative to control; settings: NCI-H460, 48 h, read-out: Activity; outline: as §1
A549 = test: Growth inhibition of human A549/ATCC cells incubated for 48 hrs by sulforhodamine B assay; settings: A549, 48 h; outline: as §2
HT-29 [11] = test: Growth inhibition of human HT-29 cells assessed as cell growth at 10 uM incubated for 48 hrs by sulforhodamine B assay relative to control; settings: HT-29, 48 h, read-out: Activity; outline: as §1
NCI-H522 = test: Growth inhibition of human NCI-H522 cells incubated for 48 hrs by sulforhodamine B assay; settings: NCI-H522, 48 h; outline: as §2
[12] = Growth inhibition of human SF268 cells incubated for 48 hrs by sulforhodamine B assay; settings: SF-268, 48 h; outline: as §2
[13] = Growth inhibition of human Caki1 cells assessed as cell growth at 10 uM incubated for 48 hrs by sulforhodamine B assay relative to control; settings: CAKI-1, 48 h, read-out: Activity; outline: as §1
SN12C = test: Growth inhibition of human SN12C cells assessed as cell growth at 10 uM incubated for 48 hrs by sulforhodamine B assay relative to control; settings: read-out: Activity; outline: as §1
T47D [14] = test: Growth inhibition of human T47D cells assessed as cell growth at 10 uM incubated for 48 hrs by sulforhodamine B assay relative to control; settings: read-out: Activity
Outline: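 NCI 60-cell line standard protocol, one-dose screen: single final concentration 10 µM, 2-day drug exposure, sulforhodamine B (SRB) endpoint; read-out is growth percent relative to untreated control.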

Malme-3M [15] = test: Growth inhibition of human MALME-3M cells incubated for 48 hrs by sulforhodamine B assay; outline: as §2
[16] = Growth inhibition of human RPMI8226 cells incubated for 48 hrs by sulforhodamine B assay; settings: RPMI-8226, 48 h; outline: as §2
[17] = Growth inhibition of human OVCAR8 cells incubated for 48 hrs by sulforhodamine B assay; settings: OVCAR-8, 48 h; outline: as §2
[18] = Growth inhibition of human HOP62 cells incubated for 48 hrs by sulforhodamine B assay; settings: HOP-62, 48 h; outline: as §2
SR = test: Growth inhibition of human SR cells incubated for 48 hrs by sulforhodamine B assay; outline: as §4
[19] = read-out: pLC50 (the source's name) (converted)

Structure (SMILES): CC(C)[C@@]12C[C@@H](NC(=O)CO)[C@@](C)(O1)[C@@H]1CC[C@@H](C)[C@H]1[C@@H]2OC(=O)/C=C/c1ccccc1
- growth at 10 µM (786-0): 73.1%
- growth at 10 µM (MDA-MB-435): 94.6%
- growth at 10 µM (SK-MEL-28): 112%
- GI50 [1]: 14.5 µM
- LC50 [1]: > 50.1 µM
- TGI ([1]; read-out: pTGI (converted)): > 50.1 µM
- growth at 10 µM [2]: 51.5%
- GI50 (HT-29 [3]): 16.6 µM
- LC50 (HT-29 [3]): > 50.1 µM
- TGI (HT-29 [3]; read-out: pTGI (converted)): > 50.1 µM
- GI50 [4]: 6.92 µM
- CC50 [4, 19]: > 50.1 µM
- TGI ([4]; read-out: pTGI (converted)): 25.1 µM
- growth at 10 µM [5]: 88.6%
- growth at 10 µM (Malme-3M [6]): 95.2%
- growth at 10 µM [7]: 106%
- GI50 (T47D [8]): 19.1 µM
- CC50 (T47D [8]; [19]): > 50.1 µM
- TGI (T47D [8]; read-out: pTGI (converted)): > 50.1 µM
- GI50 (NCI-H226): 25.1 µM
- LC50 (NCI-H226): > 50.1 µM
- TGI (NCI-H226; read-out: pTGI (converted)): > 50.1 µM
- GI50 [9]: 23.4 µM
- LC50 [9]: > 50.1 µM
- TGI ([9]; read-out: pTGI (converted)): > 50.1 µM
- growth at 10 µM [10]: 97.2%
- growth at 10 µM (NCI/ADR-RES): 42.9%
- GI50 (U-251): 15.5 µM
- LC50 (concentration giving 50% net cell kill) (U-251): > 50.1 µM
- TGI (U-251; read-out: pTGI (converted)): > 50.1 µM
- growth at 10 µM (NCI-H460): 108%
- GI50 (A549): 13.5 µM
- LC50 (A549): > 50.1 µM
- TGI (A549; read-out: pTGI (converted)): > 50.1 µM
- growth at 10 µM (HT-29 [11]): 93%
- GI50 (NCI-H522): 19.1 µM
- LC50 (NCI-H522): > 50.1 µM
- TGI (NCI-H522; read-out: pTGI (converted)): > 50.1 µM
- GI50 [12]: 14.8 µM
- LC50 (lethal concentration, 50% net cell kill) [12]: > 50.1 µM
- TGI ([12]; read-out: pTGI (converted)): > 50.1 µM
- growth at 10 µM [13]: 61.1%
- growth at 10 µM (SN12C): 48.8%
- growth at 10 µM (T47D [14]): 76.3%
- GI50 (Malme-3M [15]): 20.9 µM
- LC50 (Malme-3M [15]): > 50.1 µM
- TGI (Malme-3M [15]; read-out: pTGI (converted)): > 50.1 µM
- GI50 [16]: 11.5 µM
- CC50 [16, 19]: > 50.1 µM
- TGI ([16]; read-out: pTGI (converted)): 42.7 µM
- GI50 [17]: 4.79 µM
- LC50 (concentration killing 50% of cells) [17]: > 50.1 µM
- TGI ([17]; read-out: pTGI (converted)): > 50.1 µM
- GI50 [18]: 35.5 µM
- LC50 [18]: > 50.1 µM
- TGI ([18]; read-out: pTGI (converted)): > 50.1 µM
- GI50 (SR): 13.5 µM
- LC50 (SR): > 50.1 µM
- TGI (SR; read-out: pTGI (converted)): 37.2 µM
